The record followed here is ChEMBL document CHEMBL4371071, “Muscarinic agonist, (±)-quinuclidin-3-yl-(4-fluorophenethyl)(phenyl)carbamate: High affinity, but low subtype selectivity for human M1 - M5 muscarinic acetylcholine receptors” (Bioorg Med Chem Lett, 2019).

Activity calls are given as the source filed them. No cut-off for these calls is given here.

Experiment [1] concerns the target T1, Muscarinic acetylcholine receptor (Rattus norvegicus) (UniProt P08482+P08483+P08485+P08911+P10980). The experiment in a line: Agonist activity at muscarinic acetylcholine receptor in superfused rat striatal slices assessed as augmentation of oxotremorine-induced [3H]DA release at 1 to 10 uM preincubated for 35 mins in presence of [3H]DA followed by oxotremorine addition and measured after 25 mins in presence of scopolamine by liquid scintillation spectroscopic method. It is filed as […]. In short, it runs like this:
(§1)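 Rat striatal slices (500 µm) in Krebs' buffer pH 7.4 at 34 °C for 60 min, with 0.1 µM [3H]DA over the final 30 min. Superfused at 0.6 mL/min with 10 µM nomifensine and 10 µM pargyline; 5-min fractions. Basal outflow taken over 15 min, then test agent 35 min, then 100 µM oxotremorine 25 min. Overflow = summed radioactivity minus basal, by scintillation; n = 4–10.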

Experiment [2] has as its target Muscarinic acetylcholine receptor M3 (Homo sapiens, UniProt P20309). To be noted: CHO, at 100 µM.
In experiment [3] the target is T2, Muscarinic acetylcholine receptor M1 (Homo sapiens, UniProt P11229).
T2 sequence (P11229 whole entry): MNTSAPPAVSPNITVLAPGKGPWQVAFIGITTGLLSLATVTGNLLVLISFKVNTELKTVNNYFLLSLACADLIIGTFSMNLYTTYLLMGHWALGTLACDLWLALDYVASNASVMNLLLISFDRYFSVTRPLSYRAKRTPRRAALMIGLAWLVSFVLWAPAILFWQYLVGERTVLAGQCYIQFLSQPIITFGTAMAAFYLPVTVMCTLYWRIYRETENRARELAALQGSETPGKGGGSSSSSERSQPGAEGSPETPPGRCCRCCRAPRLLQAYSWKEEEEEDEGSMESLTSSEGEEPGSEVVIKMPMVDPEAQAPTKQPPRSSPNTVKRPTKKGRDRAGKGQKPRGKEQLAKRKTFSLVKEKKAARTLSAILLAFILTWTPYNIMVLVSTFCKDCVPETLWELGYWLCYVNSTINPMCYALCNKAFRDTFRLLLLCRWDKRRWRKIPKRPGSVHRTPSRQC
Kind of experiment: Displacement of [3H]NMS from human M1 AChR expressed in CHO cell membranes after 1 to 2 hrs by liquid scintillation spectrometry method. It is filed as cell-based.

Experiment [4] addresses T3, Muscarinic acetylcholine receptor M4 (Homo sapiens, UniProt P08173).
T3 sequence (P08173 whole entry): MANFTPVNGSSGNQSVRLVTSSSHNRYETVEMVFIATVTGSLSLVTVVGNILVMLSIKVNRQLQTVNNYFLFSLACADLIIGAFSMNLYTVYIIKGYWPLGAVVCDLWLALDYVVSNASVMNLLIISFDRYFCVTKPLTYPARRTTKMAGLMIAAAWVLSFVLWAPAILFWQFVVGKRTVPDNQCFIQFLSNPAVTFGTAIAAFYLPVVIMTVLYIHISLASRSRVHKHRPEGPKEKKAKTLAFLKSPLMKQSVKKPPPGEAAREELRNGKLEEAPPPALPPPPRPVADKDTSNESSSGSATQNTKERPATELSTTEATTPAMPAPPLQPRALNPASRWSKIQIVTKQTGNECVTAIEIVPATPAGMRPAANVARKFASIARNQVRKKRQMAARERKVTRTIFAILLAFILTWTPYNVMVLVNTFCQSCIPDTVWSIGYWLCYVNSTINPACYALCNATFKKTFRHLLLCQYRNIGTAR
The experiment in a line: Displacement of [3H]NMS from human M4 AChR expressed in CHO cell membranes after 1 to 2 hrs by liquid scintillation spectrometry method. The essentials: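 Human M4-expressing CHO membranes (20 µg protein/well) incubated 2 h at 25 °C with 0.3 nM [3H]NMS and analog (1 nM–100 µM) in 50 mM Tris–HCl pH 7.4. […] Filtered, washed, counted by scintillation. IC50 taken from inhibition curves, Ki from three independent duplicate experiments (mean ± SEM).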
On the technique in general: In a radioligand displacement assay an active substance lowers the binding of a labelled ligand.

Experiment [5] addresses T4, Muscarinic acetylcholine receptor M5 (Homo sapiens) (UniProt P08912).
T4 sequence (whole entry): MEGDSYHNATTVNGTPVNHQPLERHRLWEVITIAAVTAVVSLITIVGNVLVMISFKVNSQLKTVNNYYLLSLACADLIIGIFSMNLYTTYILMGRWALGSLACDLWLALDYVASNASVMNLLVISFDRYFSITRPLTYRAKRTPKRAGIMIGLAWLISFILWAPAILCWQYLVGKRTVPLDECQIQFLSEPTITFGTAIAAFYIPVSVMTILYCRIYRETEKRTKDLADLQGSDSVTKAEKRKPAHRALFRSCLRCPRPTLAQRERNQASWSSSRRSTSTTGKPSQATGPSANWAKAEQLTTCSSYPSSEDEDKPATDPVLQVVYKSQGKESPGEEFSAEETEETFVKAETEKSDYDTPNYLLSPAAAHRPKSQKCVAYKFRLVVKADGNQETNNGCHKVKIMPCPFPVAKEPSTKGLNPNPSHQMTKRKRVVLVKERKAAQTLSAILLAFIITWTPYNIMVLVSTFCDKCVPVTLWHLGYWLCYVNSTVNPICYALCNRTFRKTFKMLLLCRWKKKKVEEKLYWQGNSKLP
The experiment in a line: Displacement of [3H]NMS from human M5 AChR expressed in CHO cell membranes at 100 uM after 1 to 2 hrs by liquid scintillation spectrometry method relative to control. The essentials: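 CHO membranes expressing human M5 (10 µg protein/well) with 0.3 nM [3H]NMS and analog (1 nM–100 µM) in 50 mM Tris-HCl pH 7.4, 2 h at 25 °C. […] Filtered on GF/B, counted by scintillation. IC50 converted to Ki; three independent experiments in duplicate.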

Experiment [6] addresses T1, Muscarinic acetylcholine receptor (Rattus norvegicus). The experiment in a line: Agonist activity at muscarinic acetylcholine receptor in superfused rat striatal slices assessed as augmentation of oxotremorine-induced [3H]DA release at 0.1 to 10 uM preincubated for 35 mins in presence of [3H]DA followed by oxotremorine addition and measured after 25 mins by liquid scintillation spectroscopic method. In short, it runs like this:
as §1

Chain of Muscarinic acetylcholine receptor M3 (P20309 whole entry, looked up): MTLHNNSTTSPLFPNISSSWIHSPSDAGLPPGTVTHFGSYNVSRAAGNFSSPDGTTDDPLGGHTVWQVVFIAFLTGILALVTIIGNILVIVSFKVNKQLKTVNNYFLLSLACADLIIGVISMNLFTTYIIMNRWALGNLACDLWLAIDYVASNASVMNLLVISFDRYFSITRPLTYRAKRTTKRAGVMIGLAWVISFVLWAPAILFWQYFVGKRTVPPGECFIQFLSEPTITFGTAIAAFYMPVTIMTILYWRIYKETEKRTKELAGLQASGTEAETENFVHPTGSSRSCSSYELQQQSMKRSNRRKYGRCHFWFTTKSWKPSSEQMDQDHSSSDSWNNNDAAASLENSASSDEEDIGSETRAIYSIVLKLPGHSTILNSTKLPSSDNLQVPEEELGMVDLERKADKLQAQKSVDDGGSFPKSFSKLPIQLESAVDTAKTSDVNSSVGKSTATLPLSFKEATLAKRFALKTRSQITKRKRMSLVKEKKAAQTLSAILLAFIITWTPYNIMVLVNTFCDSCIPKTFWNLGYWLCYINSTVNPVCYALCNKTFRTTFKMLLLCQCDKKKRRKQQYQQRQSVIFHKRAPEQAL

For orientation: Ki means a dissociation constant, usually derived from enzyme kinetics or from competition with a known ligand. A high value points to lower affinity. Consider `O=C(OC1CN2CCC1CC2)N(CCc1ccc(F)cc1)c1ccccc1` (racemic), for which the result in experiment [1] was inactive. Moreover, the Imax in experiment [2] was 100%; in experiment [5], 99.8%. Besides, the Ki in experiment [3] is 2 nM; in experiment [4], 2.2 nM. Further, the outcome in experiment [6] was Active.
